Bioassay records: PubChem, The Scripps Research Institute Molecular Screening Center
Shown are actives, neighbours in structure and some others; about 1.8% of the full set was active somewhere.
ABHD4 inh: ABHD4 (mouse) inhibition, primary FP screen | Q8VD66 | purified mABHD4, FP-Rh probe fluorescence polarization | inhibition, % at 8.92 µM | actives 0.54% (n = 370,000) | AID 720543;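 active = inhibition exceeding the mean over every tested compound plus 3 SD, cut at about 30% in these data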;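 also: 0% = plate median of compound wells and 100% = S159A mutant with DMSO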
Target sequence (Q8VD66 whole entry, looked up): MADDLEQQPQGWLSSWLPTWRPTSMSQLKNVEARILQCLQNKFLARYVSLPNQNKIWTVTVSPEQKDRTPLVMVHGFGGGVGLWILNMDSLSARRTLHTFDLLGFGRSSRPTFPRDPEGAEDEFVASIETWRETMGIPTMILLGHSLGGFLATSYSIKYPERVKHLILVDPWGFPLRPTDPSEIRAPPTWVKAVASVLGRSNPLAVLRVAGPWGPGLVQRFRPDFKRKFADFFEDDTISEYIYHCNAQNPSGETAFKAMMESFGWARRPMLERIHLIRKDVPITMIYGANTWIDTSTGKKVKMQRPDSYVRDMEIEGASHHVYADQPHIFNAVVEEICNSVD
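Assay system: wild-type mouse ABHD4 protein; compound: single nominal dose of 8.92 µM, 0.89% DMSO final; schedule: 45 min + 60 min at 25 °C; measured by: FP readout, ex 525 nm / em 598 nm; evaluation: % inhibition of FP-Rh probe binding versus controls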
TCR CD3 inh: blocks the human TCR-CD3 interaction | inhibition, % at 9.4 µM | actives 0.37% (n = 360,000) | AID 651800 | TAMRA-labeled TCR probe fluorescence, biochemical; in the data active = inhibition above about 19%;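 also: recombinant mutant TCR 2C K166C tagged with TAMRA read by polarization; 0% = receptor in buffer alone and 100% = receptor with positive control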
HTRA1 inh: HTRA1 (human) protease inhibition; Q92743; recombinant HTRA1, FP-rhodamine activity-based probe, fluorescence polarization; inhibition, % at 5.96 µM; actives 0.5% (n = 340,000); AID 504803; in the data active = inhibition above about 36%;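 also: 0% = enzyme with DMSO and 100% = wells lacking enzyme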
SIAE primary: inhibitors of human sialic acid acetylesterase SIAE; SIAE FP-Rh probe binding, fluorescence polarization; inhibition, % at 9.66 µM; actives 0.69% (n = 370,000);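 active = inhibition above a cutoff: mean of compounds within the control limits plus 3 SD of those, cut at about 17% in these data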;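 also: 0% = plate median of compound wells and 100% = probe without SIAE protein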
PME-1 inh: blocks human protein phosphatase methylesterase 1. actives 0.53% (n = 320,000). AID 2130. inhibition, % at 5.9 µM. recombinant PME-1, FP-Rh probe fluorescence polarization;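 active = inhibition above the campaign mean of all compounds plus 3 SD, cut at about 26% in these data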;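 also: competitive labeling of PME-1 active site by serine hydrolase directed probe; 0% = PME-1 with DMSO and 100% = wells lacking PME-1 enzyme; inhibitors block probe labeling so polarization falls and inhibition rises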
Fam108B counter: counter-screen for RBBP9 inhibitors: inhibitors of mouse Fam108B; recombinant Fam108B, FP-Rh probe fluorescence polarization; inhibition, % at 9.51 µM; actives 0.33% (n = 300,000);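 active = inhibition above the screen mean inhibition plus 3 SD, computed separately per campaign, cut at about 18% in these data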;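 also: inhibitors lower polarization as less probe binds the enzyme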
SIAE inh conf: confirmation of human SIAE inhibitors; inhibition, % at 9.66 µM; AID 1117263; shares compounds with SIAE primary; SIAE FP-Rh activity-based probe, fluorescence polarization; actives 13% (n = 2,300);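 active = mean inhibition of the replicates above the hit cutoff set in the primary screen, cut at about 17% in these data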;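 also: 0% = SIAE with DMSO and probe and 100% = probe without SIAE; inhibitors lower polarization as more probe stays unbound to SIAE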
The depositor's hits bear a star.

Screening NC(=S)N/N=C1\CCOc2ccc(Cl)cc21 returned ABHD4 inh 10.2, TCR CD3 inh -5.7, HTRA1 inh -2.4, SIAE primary 18.5*, PME-1 inh -6.4, Fam108B counter -0.6 and SIAE inh conf -1.5.
Screening Cc1ccc(F)c(NC(=S)Nc2cccc3ccccc23)c1 returned ABHD4 inh 8.1, TCR CD3 inh 9.9, HTRA1 inh 2.6, SIAE primary 17.8*, PME-1 inh 6.2, Fam108B counter -2.7 and SIAE inh conf -1.4.
`CCC(=O)N(Cc1cc2c(C)cc(C)cc2[nH]c1=O)C1CCCCC1` gave ABHD4 inh -3.8, TCR CD3 inh 2.5, HTRA1 inh -5.4, SIAE primary -3.3, PME-1 inh -4.0 and Fam108B counter -5.0.
For COc1cc2ccccc2cc1C(=O)N1CCN(C(C)=O)CC1 the results were ABHD4 inh 0.3, TCR CD3 inh 1.0, HTRA1 inh 4.6, SIAE primary 21.7*, PME-1 inh 6.8, Fam108B counter -2.8 and SIAE inh conf 1.6.
`CCOc1ccc2nc(SCC(=O)NC3CCCCC3)[nH]c2c1` gave ABHD4 inh 4.0, TCR CD3 inh 4.9, HTRA1 inh 4.9, SIAE primary 0.7, PME-1 inh -3.7 and Fam108B counter 0.7.
`CCC1(c2ccc(F)cc2)NC(=O)N(CC(=O)N(C)C2CCS(=O)(=O)C2)C1=O` (configuration not stated) gave ABHD4 inh -0.7, TCR CD3 inh -3.0, HTRA1 inh 6.8, SIAE primary 21.2*, PME-1 inh 0.8, Fam108B counter 0.6 and SIAE inh conf -1.7.
COCCNC(=O)c1cccc(OC2CCN(Cc3cccc(C(C)=O)c3)CC2)c1 was read as ABHD4 inh -1.0, TCR CD3 inh -2.0, HTRA1 inh 6.0, SIAE primary 26.5*, PME-1 inh 6.0, Fam108B counter 1.0 and SIAE inh conf 1.6.
For CCOC(=O)c1c(/N=C/C2=C(O)CCCC2=O)sc(C)c1C the results were ABHD4 inh -13.4, TCR CD3 inh -2.5, HTRA1 inh -3.5, SIAE primary 18.0*, PME-1 inh -0.5, Fam108B counter -5.3 and SIAE inh conf 2.2.
Screening CCCCNC(=O)CS(=O)Cc1nc(-c2cccc(C)c2)oc1C (configuration not stated) returned ABHD4 inh 1.8, TCR CD3 inh -0.1, HTRA1 inh -5.4, SIAE primary 25.9*, PME-1 inh -5.6, Fam108B counter -4.2 and SIAE inh conf 1.9.
Screening Cc1ccc(S(=O)(=O)N(C)C[C@@H]2Oc3c(NC(=O)C4CC4)cccc3C(=O)N([C@@H](C)CO)C[C@@H]2C)cc1 returned ABHD4 inh 1.7, TCR CD3 inh 4.0, HTRA1 inh -2.2 and SIAE primary 7.2.
COc1ccccc1NC(=O)c1ccccc1Nc1ccccc1 was read as ABHD4 inh -10.2, TCR CD3 inh 0.5, HTRA1 inh -26.2, SIAE primary 4.0, PME-1 inh 3.5 and Fam108B counter 2.2.
For CON(C)S(=O)(=O)c1cccc(C(=O)NC2CCSc3ccccc32)c1 (configuration not stated) the results were ABHD4 inh -11.0, TCR CD3 inh 5.8, HTRA1 inh -5.0, SIAE primary 2.3, PME-1 inh 1.9 and Fam108B counter -5.7.
For COc1ccccc1CCC(=O)OCc1csc(CC(=O)Nc2ccccc2C)n1 the results were ABHD4 inh 21.5, TCR CD3 inh 1.4, HTRA1 inh -14.0, SIAE primary -6.3, PME-1 inh 1.5 and Fam108B counter -3.8.
For COc1cc(Cn2nnc3ccccc32)cc(Br)c1O the results were ABHD4 inh 10.0, TCR CD3 inh -0.5, HTRA1 inh 3.6, SIAE primary 22.8*, PME-1 inh 6.7, Fam108B counter 3.4 and SIAE inh conf 1.6.
Cc1ccc(O)c(NC(=O)CSc2ccc(Cl)cc2)c1 was read as ABHD4 inh -15.0, TCR CD3 inh 1.3, HTRA1 inh -28.8, SIAE primary 4.0, PME-1 inh 2.3 and Fam108B counter -5.3.
Screening COc1ccc(CC2=CC(=O)c3ccccc3C2=O)cc1 returned ABHD4 inh 20.6, TCR CD3 inh 3.9, HTRA1 inh 2.3, SIAE primary 17.9*, PME-1 inh 11.5, Fam108B counter 9.8 and SIAE inh conf 5.9.
For O=C(c1cccc(C(=O)N2CCN(c3ncccn3)CC2)c1)N1CCN(c2ncccn2)CC1 the results were ABHD4 inh -1.8, TCR CD3 inh -2.6, HTRA1 inh 3.9, SIAE primary 2.5, PME-1 inh 6.7 and Fam108B counter 1.2.
Screening Cc1ccc(Cn2cc(CN3[C@@H](Cc4ccccc4)COc4cc(Br)ccc4S3(=O)=O)nn2)cc1 returned ABHD4 inh 4.1 and SIAE primary 0.8.
CCOc1ccc(/C=N/n2c(-c3n[nH]c4c3CCC4)n[nH]c2=S)cc1 was read as ABHD4 inh 7.6 and SIAE primary 11.1.
Screening Nc1ccc(C(=O)N/N=C/c2sc(N3CCOCC3)nc2-c2ccccc2)cc1 returned ABHD4 inh 13.8, TCR CD3 inh -2.4, HTRA1 inh 10.7, SIAE primary 17.1*, PME-1 inh -22.5, Fam108B counter 10.6 and SIAE inh conf 4.0.
COc1ccc(NC(=O)CSc2nnc(-c3cccs3)o2)cc1Cl was read as ABHD4 inh -3.1 and SIAE primary -0.9.
COC(=O)C1CN(CCc2ccccc2)CCS(=O)(=O)N1Cc1ccccc1 (configuration not stated) was read as ABHD4 inh 2.8 and SIAE primary 2.8.
`C=C1CCC[C@]2(C)C[C@H]3OC(=O)C(CNCCN(CC)CC)[C@H]3CC12` (some centres not stated) gave ABHD4 inh 10.7, TCR CD3 inh 2.5, HTRA1 inh -2.0, SIAE primary 21.8*, PME-1 inh -5.7, Fam108B counter -0.1 and SIAE inh conf 0.0.
For Cc1ccc(-n2c(SCc3cc(=O)n4ccsc4n3)nnc2-c2cccnc2)c(C)c1 the results were ABHD4 inh -0.1, TCR CD3 inh 5.6, HTRA1 inh 8.1, SIAE primary 17.3*, PME-1 inh -1.6, Fam108B counter 0.9 and SIAE inh conf -2.9.
Cc1ccc2c(c1)c1ncnc(N3CCOCC3)c1n2C was read as ABHD4 inh 0.4, TCR CD3 inh 5.8, HTRA1 inh 6.8, SIAE primary -5.5, PME-1 inh -1.4 and Fam108B counter -0.1.
